Experimental findings from ChEMBL document CHEMBL3860087, “New Broad-Spectrum Antibacterial Amphiphilic Aminoglycosides Active against Resistant Bacteria: From Neamine Derivatives to Smaller Neosamine Analogues” (J Med Chem, 2016) are described below.

In brackets after ≈: the same amount, converted by molar mass. A value given as a limit tells only on which side of the number the result lay.

Data set [1] is filed under the species Mus musculus. In words: (§1) Cytotoxicity against mouse J774 cells assessed as cell viability at 30 uM after 24 hrs by MTT assay relative to control. Format: toxicity, cell-based. The following applies: j774, 24 h, 30 µM. In a few lines:
(§2)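 Murine J774 macrophages exposed 24 h to 10 or 30 μM compound, then 1 h with 0.2 mg/mL MTT; reaction stopped with DMSO, OD read at 570 nm as metabolic-activity viability. Number of independent experiments given per value.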
(In general: Tetrazolium dyes change colour on reduction, which living cells bring about.)

The species named for data set [2] is Mus musculus. In words: (§3) Cytotoxicity against mouse J774 cells assessed as cell viability at 10 uM after 24 hrs by MTT assay relative to control. The format is toxicity, cell-based. The following applies: j774, 24 h, 10 µM. In a few lines:
as §2

Data set [3] has as its system Pseudomonas aeruginosa. As to the kind of experiment: Induction of inner membrane permeabilization of Pseudomonas aeruginosa ATCC 27853 at 150 uM after 15 mins by propidium iodide staining-based fluorescence assay relative to control. The format is functional.
Data set [4] concerns Pseudomonas aeruginosa. In words: Ratio of MIC for Pseudomonas aeruginosa ATCC 27853 after 4 serial passages to MIC for Pseudomonas aeruginosa ATCC 27853 prior to serial passages. The format is functional.
Data set [5] can be described thus: as §1. The format is toxicity, cell-based. The following applies: J774 cells, read-out: Activity. In a few lines:
as §2

The test system of data set [6] is Pseudomonas aeruginosa. As to the kind of experiment: Antibacterial activity against AAC6'-2A expressing Pseudomonas aeruginosa F03 by microdilution method. Format: functional. Summed up: (§4)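 Strains grown overnight at 37 °C on trypticase soy agar; MIC by broth microdilution from fresh culture in cation-adjusted Mueller–Hinton broth, starting inoculum 10^6 cells, following CLSI recommendations.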
A general note: Dilution methods test growth across graded concentrations, often in twofold steps.

The subject of data set [7] is Pseudomonas aeruginosa. As to the kind of experiment: Induction of inner membrane permeabilization of Pseudomonas aeruginosa ATCC 27853 at 5 uM after 15 mins by propidium iodide staining-based fluorescence assay relative to control. The format is functional. Summed up:
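P. aeruginosa ATCC 27853 from TSA colony, overnight in MHB-CA at 37 °C with shaking, diluted 100-fold and grown 4 h to mid-log (OD620 ~0.4–0.5). Suspension (OD600 0.05) with PI (3 mM stock diluted 10^3-fold) plus compound in HEPES (1–10 μM final). Fluorescence ex 540/em 610 nm at 25 °C after 15 min; normalized to CTAB 150 μM (100%) and imipenem (0%).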

The test system of data set [8] is Pseudomonas aeruginosa. In words: Antibacterial activity against Pseudomonas aeruginosa ATCC 27853 by microdilution method. Format: functional. Summed up: as §4
In data set [9] the test system is Acinetobacter lwoffii. In words: Antibacterial activity against APH3'-VIA expressing Acinetobacter lwoffii AI.88-483 by microdilution method. The format is functional. In a few lines: as §4
Data set [10] in a line: as §3. The format is toxicity, cell-based. The following applies: J774 cells, read-out: Activity. Summed up: as §2
The subject of data set [11] is Staphylococcus aureus. In words: Antibacterial activity against Staphylococcus aureus ATCC 25923 by microdilution method. Format: functional. In a few lines:
(§5)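 Broth microdilution per CLSI in cation-adjusted Mueller–Hinton broth. Strains were grown overnight at 37 °C on trypticase soy agar, and a fresh culture was used. Starting inoculum was 10^6 cells.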

The test system of data set [12] is Pseudomonas aeruginosa. In words: Antibacterial activity against triABC deficient Pseudomonas aeruginosa PA406 by microdilution method. The format is functional. Summed up: as §4
For data set [13], the system named is Escherichia coli. In words: Antibacterial activity against ANT2''-IA expressing Escherichia coli L8058.1 by microdilution method. Format: functional. Summed up: as §4
Data set [14] has as its system Escherichia coli. As to the kind of experiment: microbe, parasite or virus in culture. Conditions: ATCC 25922.
Another data set concerns Klebsiella pneumoniae. As to the kind of experiment: Antibacterial activity against Klebsiella pneumoniae ATCC 700603 by microdilution method. Format: functional. In a few lines: as §4
For data set [15], the system named is Pseudomonas aeruginosa. In words: Antibacterial activity against MexXY expressing Pseudomonas aeruginosa PA22 by microdilution method. Format: functional. In a few lines:
as §4

Data set [16] has as its system Escherichia coli. As to the kind of experiment: Antibacterial activity against AAC6'-IB expressing Escherichia coli PAZ505H8101 by microdilution method. The format is functional. In a few lines: as §4
Data set [17] has as its system Staphylococcus aureus. In words: Antibacterial activity against NorA expressing Staphylococcus aureus 1 by microdilution method.
Data set [18] deals with Acinetobacter lwoffii. As to the kind of experiment: Antibacterial activity against Acinetobacter lwoffii ATCC 17925 by microdilution method. Format: functional. Summed up: as §4
The test system of data set [19] is Staphylococcus aureus. In words: Antibacterial activity against healthcare-acquired methicillin-resistant Staphylococcus aureus ATCC 33592 by microdilution method. Format: functional. Summed up:
as §5

In data set [20] the test system is Pseudomonas aeruginosa. As to the kind of experiment: Ratio of MIC for Pseudomonas aeruginosa ATCC 27853 after 9 serial passages to MIC for Pseudomonas aeruginosa ATCC 27853 prior to serial passages. The format is functional.

In the case of GENTAMICIN, the values for the Activity in the data set filed under Mus musculus [1] and in the data set filed under Mus musculus [2] were 74.2% and 88.2%, respectively.
Regarding Hexadecyltrimethylammonium bromide, in the data set with Pseudomonas aeruginosa [3], the Activity came out at 100%.
For the compound `O=C(O)c1cn(C2CC2)c2cc(N3CCNCC3)c(F)cc2c1=O` [CIPROFLOXACIN], the Ratio in the data set on Pseudomonas aeruginosa [4] was found to be 15.
On to `CCCCCCCCCO[C@@H]1[C@@H](N)[C@@H](O[C@H]2[C@H](O)[C@@H](O)[C@H](N)C[C@@H]2N)O[C@H](CN)[C@H]1OCCCCCCCCC`, for which the viability at 24 h, 30 µM in data set [5] was determined as 48.6%. Besides, the MIC was 8 to 16 µg/mL (≈ 13.9 to 27.8 µM) with Pseudomonas aeruginosa [6]; 8 to 16 µg/mL (≈ 13.9 to 27.8 µM) against Pseudomonas aeruginosa [8]; 32 µg/mL (≈ 55.7 µM) against Acinetobacter lwoffii [9]; 4 µg/mL (≈ 6.96 µM) against Staphylococcus aureus [11]; 8 to 16 µg/mL (≈ 13.9 to 27.8 µM) against Pseudomonas aeruginosa [12]; 4 to 8 µg/mL (≈ 6.96 to 13.9 µM) in the data set on Escherichia coli [13]. The MIC in the data set with Escherichia coli [14] was 4 to 8 µg/mL (≈ 6.96 to 13.9 µM); against Klebsiella pneumoniae, 16 to 32 µg/mL (≈ 27.8 to 55.7 µM); against Pseudomonas aeruginosa [15], 8 to 16 µg/mL (≈ 13.9 to 27.8 µM); against Escherichia coli [16], 2 to 4 µg/mL (≈ 3.48 to 6.96 µM); against Staphylococcus aureus [17], 2 µg/mL (≈ 3.48 µM); in the data set on Acinetobacter lwoffii [18], 2 to 4 µg/mL (≈ 3.48 to 6.96 µM). The compound also gave an MIC against Staphylococcus aureus [19] of 4 µg/mL (≈ 6.96 µM). In addition, the Activity in the data set with Pseudomonas aeruginosa [7] is given as 25%. Also, in data set [10], the viability at 24 h, 10 µM was 82.7%.
For the compound `NC[C@H]1O[C@H](O[C@H]2[C@H](O)[C@@H](O)[C@H](N)C[C@@H]2N)[C@H](N)[C@@H](OCCCc2ccc3ccccc3c2)[C@@H]1OCCCc1ccc2ccccc2c1`, the viability at 24 h, 30 µM in data set [5] turned out to be 66.9%. Further, the MIC in the data set with Pseudomonas aeruginosa [6] is 8 µg/mL (≈ 12.1 µM); with Pseudomonas aeruginosa [8], 4 µg/mL (≈ 6.07 µM); against Acinetobacter lwoffii [9], 32 to 64 µg/mL (≈ 48.6 to 97.1 µM); against Staphylococcus aureus [11], 2 to 4 µg/mL (≈ 3.04 to 6.07 µM); in the data set on Pseudomonas aeruginosa [12], 4 µg/mL (≈ 6.07 µM); against Escherichia coli [13], 4 to 8 µg/mL (≈ 6.07 to 12.1 µM). Besides, the MIC with Escherichia coli [14] was 16 to 32 µg/mL (≈ 24.3 to 48.6 µM); in the data set with Klebsiella pneumoniae it was 64 µg/mL (≈ 97.1 µM); with Pseudomonas aeruginosa [15], 16 µg/mL (≈ 24.3 µM); against Escherichia coli [16], 2 µg/mL (≈ 3.04 µM); in the data set with Staphylococcus aureus [17] it was 0.5 to 1 µg/mL (≈ 0.759 to 1.52 µM); against Acinetobacter lwoffii [18], 2 to 4 µg/mL (≈ 3.04 to 6.07 µM). In addition, the MIC against Staphylococcus aureus [19] lay within 1 to 2 µg/mL (≈ 1.52 to 3.04 µM). In data set [10], the viability at 24 h, 10 µM amounted to 87.7%. Moreover, the Ratio with Pseudomonas aeruginosa [20] turned out to be 15.
For `C=CCO[C@H]1O[C@H](CN)[C@@H](OCCCCCCCCC)[C@H](OCCCCCCCCC)[C@H]1N`, the viability at 24 h, 30 µM in data set [5] was 6.6%. In addition, the MIC in the data set with Pseudomonas aeruginosa [6] was over 128 µg/mL; with Pseudomonas aeruginosa [8], over 128 µg/mL; against Acinetobacter lwoffii [9] it was 32 µg/mL (≈ 68 µM); in the data set with Staphylococcus aureus [11], 4 µg/mL (≈ 8.5 µM); in the data set on Pseudomonas aeruginosa [12] it was over 128 µg/mL; in the data set with Escherichia coli [13], over 128 µg/mL. Further, the MIC was 32 to 64 µg/mL (≈ 68 to 136 µM) in the data set with Escherichia coli [14]; 128 µg/mL (≈ 272 µM) in the data set with Klebsiella pneumoniae; over 128 µg/mL against Pseudomonas aeruginosa [15]; over 128 µg/mL in the data set with Escherichia coli [16]; 4 µg/mL (≈ 8.5 µM) in the data set on Staphylococcus aureus [17]; 4 to 8 µg/mL (≈ 8.5 to 17 µM) against Acinetobacter lwoffii [18]. Besides, the MIC in the data set on Staphylococcus aureus [19] is 4 µg/mL (≈ 8.5 µM). Besides, the viability at 24 h, 10 µM in [10] turned out to be 91.4%.
